Assay results taken from ChEMBL document CHEMBL3994644, “Discovery of AAT-008, a novel, potent, and selective prostaglandin EP4 receptor antagonist” (Bioorg Med Chem Lett, 2017).
In brackets after ≈: the same amount, converted by molar mass.

Key:
Prostacyclin receptor = Prostacyclin receptor (Homo sapiens, UniProt P43119); test: Antagonist activity at human IP receptor
[1] = target: T1, Prostaglandin E2 receptor EP4 subtype (Homo sapiens, UniProt P35408); test: Antagonist activity at human EP4 receptor expressed in HEK293 cells assessed as inhibition of PGE2-induced cAMP level by HTS assay; format: functional, cell-based
[2] = Solubility of the compound in pH 6.5 PBS; format: physicochemical
[3] = target: T1, Prostaglandin E2 receptor EP4 subtype; test: Displacement of [3H]PGE from human EP4 receptor expressed in HEK293 cell membranes
Procedure, shortened: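 Membrane binding assay using [3H]PGE2 with membranes from HEK-293 cells expressing human EP4. The value is expressed as Ki.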

[4] = target: Prostaglandin E2 receptor EP2 subtype (Homo sapiens, UniProt P43116); test: Antagonist activity at human EP2 receptor
Rattus norvegicus [5] = test: Analgesic activity in po dosed rat assessed as inhibition of carrageenan-induced mechanical hyperalgesia measured at 1 hr post dose; format: functional
Procedure, shortened: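 Rats dosed orally. Mechanical hyperalgesia was induced with carrageenan and assessed 1 h post dose. The value is the minimum effective dose (MED, mg/kg PO).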

[6] = Antagonist activity at human DP receptor
[7] = target: Prostaglandin F2-alpha receptor (Homo sapiens, UniProt P43088); test: Antagonist activity at human FP receptor
[8] = Tmax in Sprague-Dawley rat at 1 mg/kg, po; format: ADME, organism-based; settings: in vivo
Procedure, shortened: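 Oral administration of the compound; Tmax is from plasma concentration–time profiles. Values are mean SD of N = 4 animals per species.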

[9] = Tmax in Beagle dog at 1 mg/kg, po; format: ADME, organism-based, Canis lupus familiaris; settings: in vivo
Procedure, shortened: (§1)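 Single 1 mg/kg dose given IV or PO to rats, dogs and monkeys. Plasma pharmacokinetic parameters were derived and reported as mean SD, N = 4.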

[10] = AUC (0 to infinity) in Sprague-Dawley rat at 1 mg/kg, po; format: ADME, organism-based; parameters: dose 1 mg/kg, route oral, time infinity; settings: in vivo; procedure, shortened: as §1
[11] = AUC (0 to infinity) in Beagle dog at 1 mg/kg, po; format: ADME, organism-based, Canis lupus familiaris; parameters: dose 1 mg/kg, time infinity, route oral; settings: in vivo; procedure, shortened: as §1
[12] = Total clearance in Sprague-Dawley rat at 1 mg/kg, iv; format: ADME, organism-based; settings: in vivo
Procedure, shortened: (§2)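 A single intravenous injection at 1 mg/kg was given. Plasma concentration–time data gave total clearance (CL_total, mL/min/kg) and steady-state volume of distribution (Vd_ss, L/kg). Values are mean SD of N = 4 animals per species.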

[13] = Total clearance in cynomolgus monkey at 1 mg/kg, iv; format: ADME, organism-based, Macaca fascicularis; settings: in vivo; procedure, shortened: as §2
[14] = Volume of distribution at steady state in Beagle dog at 1 mg/kg, iv; format: ADME, organism-based, Canis lupus familiaris; settings: in vivo, read-out: Vdss; procedure, shortened: as §2
[15] = Oral bioavailability in Sprague-Dawley rat at 1 mg/kg; format: ADME, organism-based; settings: in vivo; procedure, shortened: as §1
[16] = Elimination half life in cynomolgus monkey at 1 mg/kg, iv; format: ADME, organism-based, Macaca fascicularis; settings: in vivo, read-out: beta t1/2 (converted); procedure, shortened: as §1
[17] = Elimination half life in cynomolgus monkey at 1 mg/kg, po; format: ADME, organism-based, Macaca fascicularis; settings: in vivo, read-out: beta t1/2 (converted); procedure, shortened: as §1
[18] = Half life in hepatocytes (unknown origin); format: ADME, cell-based, Hepatocyte
Rattus norvegicus [19] = test: Analgesic activity in po dosed rat model of chronic inflammatory pain assessed as inhibition of CFA-induced weight bearing deficit; format: functional
Procedure, shortened: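 Chronic inflammatory pain was modelled in rats with CFA and read out as weight bearing deficit after oral dosing. The value is the minimum effective dose (MED, mg/kg PO).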

CYP2C9 = CYP2C9 (Homo sapiens, UniProt P11712); test: Inhibition of CYP2C9 (unknown origin) at 1 uM relative to control; format: ADME
Procedure, shortened: (§3)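 CYP1A, CYP2C9, CYP2C19, CYP2D6 and CYP3A activities were each tested with 1 µM test article. Results are given as percent inhibition of enzyme activity.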

CYP2D6 = CYP2D6 (Homo sapiens, UniProt P10635); test: Inhibition of CYP2D6 (unknown origin) at 1 uM relative to control; format: ADME; procedure, shortened: as §3
CYP3A = test: Inhibition of CYP3A (unknown origin) at 1 uM relative to control; format: ADME; settings: human; procedure, shortened: as §3
[20] = Lipophilicity, log D of the compound at pH 7.4; format: physicochemical; settings: buffer

T1 sequence (P35408 whole entry): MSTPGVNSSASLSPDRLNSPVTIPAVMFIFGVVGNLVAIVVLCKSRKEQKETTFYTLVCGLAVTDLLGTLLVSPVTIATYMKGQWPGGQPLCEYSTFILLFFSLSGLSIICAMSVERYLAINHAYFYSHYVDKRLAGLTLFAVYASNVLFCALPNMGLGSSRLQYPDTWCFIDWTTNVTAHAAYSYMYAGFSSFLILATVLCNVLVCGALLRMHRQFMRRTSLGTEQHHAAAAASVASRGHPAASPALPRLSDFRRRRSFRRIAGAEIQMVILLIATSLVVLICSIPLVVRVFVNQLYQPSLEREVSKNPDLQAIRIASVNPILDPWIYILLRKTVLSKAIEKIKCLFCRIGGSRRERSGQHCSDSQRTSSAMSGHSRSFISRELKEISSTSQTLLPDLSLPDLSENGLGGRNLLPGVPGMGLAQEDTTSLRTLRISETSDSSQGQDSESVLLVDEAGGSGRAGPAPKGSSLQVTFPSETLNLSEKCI
Prostaglandin E2 receptor EP2 subtype, sequence (P43116 whole entry): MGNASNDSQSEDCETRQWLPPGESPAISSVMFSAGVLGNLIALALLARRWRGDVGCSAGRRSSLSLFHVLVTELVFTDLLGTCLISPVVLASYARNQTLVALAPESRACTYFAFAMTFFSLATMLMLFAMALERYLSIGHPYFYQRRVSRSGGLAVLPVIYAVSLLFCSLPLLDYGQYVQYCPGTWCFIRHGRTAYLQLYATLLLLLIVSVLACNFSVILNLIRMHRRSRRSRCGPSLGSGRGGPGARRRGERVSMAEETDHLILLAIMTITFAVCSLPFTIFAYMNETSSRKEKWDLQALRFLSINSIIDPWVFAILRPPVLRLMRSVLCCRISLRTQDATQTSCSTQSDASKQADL
CYP2C9, sequence (P11712 whole entry): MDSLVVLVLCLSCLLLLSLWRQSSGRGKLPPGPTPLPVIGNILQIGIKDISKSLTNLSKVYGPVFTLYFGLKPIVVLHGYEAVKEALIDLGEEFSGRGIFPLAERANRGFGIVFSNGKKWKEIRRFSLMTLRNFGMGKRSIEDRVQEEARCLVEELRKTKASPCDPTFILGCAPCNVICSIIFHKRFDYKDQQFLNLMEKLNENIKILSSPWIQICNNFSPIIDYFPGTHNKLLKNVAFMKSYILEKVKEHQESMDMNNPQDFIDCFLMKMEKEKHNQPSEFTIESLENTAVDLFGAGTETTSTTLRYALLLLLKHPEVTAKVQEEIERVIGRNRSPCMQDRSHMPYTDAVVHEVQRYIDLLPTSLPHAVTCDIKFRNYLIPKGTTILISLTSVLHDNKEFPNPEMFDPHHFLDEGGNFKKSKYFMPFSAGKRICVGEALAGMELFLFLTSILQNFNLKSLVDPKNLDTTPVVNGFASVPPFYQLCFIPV
CYP2D6, sequence (P10635 whole entry): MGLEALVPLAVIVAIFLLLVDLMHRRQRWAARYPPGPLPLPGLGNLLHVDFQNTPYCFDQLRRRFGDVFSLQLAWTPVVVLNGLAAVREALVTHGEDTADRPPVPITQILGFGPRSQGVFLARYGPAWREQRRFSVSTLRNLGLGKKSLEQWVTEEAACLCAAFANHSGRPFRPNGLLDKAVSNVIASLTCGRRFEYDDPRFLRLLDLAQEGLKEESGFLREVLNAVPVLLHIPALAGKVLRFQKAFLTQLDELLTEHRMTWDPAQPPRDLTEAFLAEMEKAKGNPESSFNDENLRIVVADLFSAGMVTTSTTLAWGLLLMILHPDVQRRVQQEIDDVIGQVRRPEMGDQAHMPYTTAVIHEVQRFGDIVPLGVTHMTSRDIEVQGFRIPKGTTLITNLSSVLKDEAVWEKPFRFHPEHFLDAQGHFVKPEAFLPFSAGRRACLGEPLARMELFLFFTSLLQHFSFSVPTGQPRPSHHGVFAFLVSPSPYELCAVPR
Prostaglandin F2-alpha receptor, sequence (P43088 whole entry): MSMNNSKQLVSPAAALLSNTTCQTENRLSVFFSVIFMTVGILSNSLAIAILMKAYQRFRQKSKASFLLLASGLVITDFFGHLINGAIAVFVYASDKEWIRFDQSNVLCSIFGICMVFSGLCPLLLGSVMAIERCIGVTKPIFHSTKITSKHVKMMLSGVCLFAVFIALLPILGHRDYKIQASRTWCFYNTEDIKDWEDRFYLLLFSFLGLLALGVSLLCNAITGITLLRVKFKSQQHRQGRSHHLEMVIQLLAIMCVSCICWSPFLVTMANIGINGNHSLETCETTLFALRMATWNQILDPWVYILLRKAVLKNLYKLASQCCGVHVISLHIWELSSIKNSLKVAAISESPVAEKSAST
Prostacyclin receptor, sequence (P43119 whole entry): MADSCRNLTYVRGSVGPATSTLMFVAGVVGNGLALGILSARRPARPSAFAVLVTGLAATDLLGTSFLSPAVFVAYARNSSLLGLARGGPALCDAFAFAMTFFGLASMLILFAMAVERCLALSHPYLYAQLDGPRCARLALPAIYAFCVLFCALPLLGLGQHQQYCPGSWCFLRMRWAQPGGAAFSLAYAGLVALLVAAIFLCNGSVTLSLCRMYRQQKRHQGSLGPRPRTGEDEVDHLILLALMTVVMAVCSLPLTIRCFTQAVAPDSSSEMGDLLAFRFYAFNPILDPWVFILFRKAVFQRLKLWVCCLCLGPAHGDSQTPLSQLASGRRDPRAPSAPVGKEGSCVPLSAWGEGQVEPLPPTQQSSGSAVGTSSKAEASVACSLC

**Q.** What does the source list for `C[C@H](NC(=O)c1cc(Cl)cnc1Oc1cccc(F)c1)c1ccc(C(=O)O)cc1`?
**A.** Ki (Prostacyclin receptor): > 6000 nM; A2 [1]: 1.1 nM; IC50 [1]: 16.3 nM; Kb ([1]; read-out: pA2 (converted)): 1.07 nM; solubility [2]: 73 µg/mL (≈ 176 µM); IC50 [3]: 2.4 nM; Ki [3]: 0.97 nM; IC50 [4]: 1890 nM; Ki [4]: 1840 nM; inhibition (Rattus norvegicus [5]): Dose-dependent effect; minimal effective dose (Rattus norvegicus [5]; read-out: MED): 1 mg/kg; Ki [6]: > 6000 nM; Ki [7]: > 6000 nM; Tmax [8]: 0.75 h; Tmax [9]: 0.438 h; AUC(0-inf) [10]: 7090 ng·h/mL; AUC(0-inf) [11]: 6080 ng·h/mL; clearance [12]: 1.75 mL/min/kg; clearance [13]: 5.31 mL/min/kg; Vd [14]: 1.21 L/kg; bioavailability [15]: 73.6%; half-life [16]: 14.5 h; half-life [17]: 21.9 h; half-life [18]: > 6 h; inhibition (Rattus norvegicus [19]): Dose-dependent effect; minimal effective dose (Rattus norvegicus [19]; read-out: MED): 1 mg/kg; inhibition at 1 µM (CYP2C9): < 5%; inhibition at 1 µM (CYP2D6): < 5%; inhibition at 1 µM (CYP3A): < 5%; logD [20]: 0.7
